Data on 36 sequences can be found in the EternaBench riboswitch data.

This data set relates to MS2 coat protein. The data set is described as follows: apparent Kd, MS2 coat protein; higher = weaker binding; RNA-MaP array; FMN 200 µM where present. Summed up:
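Green signal was scaled to red-channel RNA signal and control-cluster median Fmax, and the apparent Kd was taken as the median of filtered per-cluster binding-curve fits. The binding series used SNAP-549-labelled MS2 coat protein from 0.7 or 1.5 nM, doubling to 3 µM, on designs transcribed by stalled E. coli RNA polymerase on Illumina sequencing-chip clusters. Each series ran without and then with constant ligand in 100 mM Tris-HCl pH 7.5, 80 mM KCl, 4 mM MgCl2, BSA, DTT, yeast tRNA and Tween-20.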

[1] abbreviates: designed as: OFF switch for flavin mononucleotide, no ligand.
[2] abbreviates: ligand present: flavin mononucleotide, designed as: OFF switch for flavin mononucleotide.
Where [3] appears, read: designed as: ON switch for flavin mononucleotide, no ligand.
[4] abbreviates: ligand present: flavin mononucleotide, designed as: ON switch for flavin mononucleotide.

“UGUUGGAGCGAGAAGGGACGAUGGGAAGCUGUAGGCUGGCACUGUAGACAUGAGGAUCACCCAUGUCAGGAUAUUGCCGAACUA”: the “apparent Kd” value came to 5.83 nM under setting [1] and 7.71 nM under setting [2].

“UAAUAAUAGUCAGGAUAUAGUUAUUAUAAUAUACUAGAAGGGACACAUGAGGAUCACCCAUGUUUUAUAAUUUGUAAUUUAAAU”: the “apparent Kd” value under setting [1] stood at 21.6 nM and the “apparent Kd” value under setting [2] was determined as 17.7 nM.

“GGUACUCAAAGAGUACGGAGUCGAACAUGAGGAUCACCCAUGUAGGAUAUGCAAAGCUAGAAGUAGCAGAAGGACAUGUGCAGC”: the “apparent Kd” value by setting is: under setting [1], 15 nM; under setting [2], 17.1 nM.

On to “AUCAGCUCGUCAGGAUAUAUAUCACUGCUUCGGCAGUGUAUUAAGAUCACAUGAGGAUCACCCAUGUAGAAGGGACGAGCUGAU”, for which the “apparent Kd” value is, setting by setting: under setting [1], 16.8 nM; under setting [2], 20.2 nM.

Consider “UUUCUUGGGCAAGGAUAUCCUGUGCGGUUACGGCUCGUGUCUGUCACAUGAGGAUCACCCAUGUGGGAGAAGGUGCCUGCGGUC”, for which the “apparent Kd” value came to 6.09 nM under setting [1] and 6.78 nM under setting [2].

“AUCAGCUCCUCAGGAUAUACAUCACUGCUUCGGCAGUGUAUUAAGAUCACAUGAGGAUCACCCAUGUAGAAGGGAGGAGCUGAU”: the “apparent Kd” value runs as follows: under setting [1], 29.5 nM; under setting [2], 336 nM.

With “UUAACAUGAGGAUCACCCAUGUAUAGGGAGUUAACAAUUGGACAGGAUAUUGAAGAUGUAGAUAGCAAGAAGGGUCGGUAGUCU”, the “apparent Kd” value reads like this: under setting [3], 38.9 nM; under setting [4], 35.8 nM.

Take “CCUACCAUCACAGGAUAUGCUAUCCUUUGGGUAGCAGAAGGGUGAUAACAUGAGGAUCACCCAUGUGGUAGGCCCGGUGACGGG”: the “apparent Kd” value reads like this: under setting [3], 768 nM; under setting [4], 227 nM.

“AAGGCGCUAGCAGGAUAUGUACAUGAGGAUCACCCAUGUAAAUCUGUAUCUGGUGAAGCGCAAGUAUAGAAGGGCUAACGCUGG”: the “apparent Kd” value came out at 4.71 nM under setting [1] and 6.2 nM under setting [2].

As to “GUCAGAUCGUGAGGAUAUACAACACUGCUUCGGCAGUGUAUUAAGAUCACAUGAGGAUCACCCAUGUAGAAGGCACGAGCUGAU”, the “apparent Kd” value reads like this: under setting [1], 13.3 nM; under setting [2], 236 nM.

As to “CUCUAGCUCACAGGAUAUGGGUGUCGACGAUGCCCAGAAGGGUGAUUUGGCACAUGAGGAUCACCCAUGUGGGCGCUUGAAUAU”, the “apparent Kd” value under setting [3] was determined as 44.5 nM and the “apparent Kd” value under setting [4] turned out to be 94.3 nM.

Regarding “ACUGUUGAGUAGAAGGUACGAUAUUAGUUAUAGUAAGGAUAUACUAACAUGAGGAUCACCCAUGUAUAAAUGGAUAAAUAUUCU”, the “apparent Kd” value runs as follows: under setting [3], 9.91 nM; under setting [4], 11.5 nM.

Turning to “AUCAUACAUGAGGAUCACCCAUGUUCCGGCAGGUCAGGAUAUAAAUCGAAUGAGUUCUAGUUAGAAGGGACAUCUA”, the “apparent Kd” value is, setting by setting: under setting [3], 49.3 nM; under setting [4], 39.2 nM.

With “GGGAAGUUAGGAUAUGCUGCUCGUCACUUGCGUGAUGAGUAGCAGAAGGAACAUGAGGAUCACCCAUGUAAAAA”, the “apparent Kd” value reads like this: under setting [1], 31.9 nM; under setting [2], 37.6 nM.

For “GCCAGGAUGUAAGGAUAUGCUGAGGAAUACUCAGCAGAAGGUACAUGAGGAUCACCCAUGUAAUCCUAAUAAUAAUAACCUGGC”, the “apparent Kd” value reads like this: under setting [1], 11.1 nM; under setting [2], 16.6 nM.

On to “GCAUGACAAAGUCAUGCAUAACGAACAUGAGGAUCACCCAUGUAGGAUAUGCUACUCAAAGAGUAGCAGAAGGACAUGUGUCUU”, for which the “apparent Kd” value is, setting by setting: under setting [1], 31.1 nM; under setting [2], 160 nM.

On to “UUACCCUCAGUAAGGAUAUCUUUAUCUGCUGAUAUAGAGAAGGUACAUGAGGAUCACCCAUGUGCGAUUGGGCU”, for which the “apparent Kd” value is, setting by setting: under setting [1], 116 nM; under setting [2], 282 nM.

Consider “CCGACGCAAGCAGGAUAUCUACUGGCGAUGGUACAUGAGGAUCACCCAUGUAGAGAAGGGCUAAGUGGAAGGAUGAUUUAAAAG”, for which the “apparent Kd” value runs as follows: under setting [1], 113 nM; under setting [2], 97 nM.

Turning to “AUCAGCUCGUCAGGAUAUACGUCACAGCGUCAGCAGUGUGGUAAGAUCACAUGAGGAUCACCCAUGUAGAAGGGACGAGCUGAU”, the “apparent Kd” value came to 16.8 nM under setting [1] and 223 nM under setting [2].

Regarding “CUCUUGUCAGGAUAUUAUGGACGAAGGCAGGGCCGCGUCAGUGAGAAGGGACAUGAGGAUCACCCAUGUAAAAU”, the “apparent Kd” value under setting [1] came to 97.8 nM and the “apparent Kd” value under setting [2] was determined as 74.6 nM.

As for “UGCAGGCGAGGAUAUGCUCGGGUUGCUUGUCGAGAGGAUGCACAUGAGGAUCACCCAUGUAGAAGGUGUCUAUG”, the “apparent Kd” value reads like this: under setting [1], 47.5 nM; under setting [2], 56.2 nM.

Turning to “AGCACGUCAGGAUAUCUGAUGUCUAACUUCGGUUAGACAUCAGAGAAGGGACAUGAGGAUCACCCAUGUGCAAA”, the “apparent Kd” value runs as follows: under setting [1], 60.6 nM; under setting [2], 77.9 nM.

For “GGGUGAUCUUUAGGAUAUCCCGCGCCAAAGUGCGUUUAUACUACAUGAGGAUCACCCAUGUAACGGGAGAAGGGAGGAAGCCCG”, the “apparent Kd” value is 81.7 nM under setting [3] and 29 nM under setting [4].

Turning to “CGCACUAAACAUGAGGAUCACCCAUGUAACUAAGAGCUAGUCAGAAGGCAUAAUUAGUGAAUUAAUGAGGAUAUGAAUAGUGCG”, the “apparent Kd” value worked out at 157 nM under setting [3] and 62.2 nM under setting [4].

In the case of “AACGUGUAAGGAUAUGCUGCUCGUCACAAAAGUGAUGAGUAGCAGAAGGUACAUGAGGAUCACCCAUGUAAAGA”, the “apparent Kd” value was determined as 35.4 nM under setting [1] and 73.8 nM under setting [2].

On to “GGGCAACAUGAGGAUCACCCAUGUCAGGAUAUCGGGCCCGGGCCGAAAGGCCCGGGCCCGAGAAGGGACAGCCC”, for which the “apparent Kd” value came to 21.3 nM under setting [1] and 21.6 nM under setting [2].

For “GCAUCGCAUGUCAGGAUAUGCUGUACCUUGGUACAGCAGAAGGGACAUGAGGAUCACCCAUGUGCCUACGAUGC”, the “apparent Kd” value amounted to 29.2 nM under setting [1] and 169 nM under setting [2].

As for “CUCAUGUGAGGAUAUAGUGCGUCUUCUAUUAUUAUUGAGUACUAGAAGGCACAUGAGGAUCACCCAUGUAGCAC”, the “apparent Kd” value is, setting by setting: under setting [1], 53.4 nM; under setting [2], 54.3 nM.

As for “CAACUGCAUGUGAGGAUAUGCACCGGCCAAGCCGGGCAGAAGGCACAUGAGGAUCACCCAUGUCAUCCUAUUGC”, the “apparent Kd” value reads like this: under setting [1], 12.6 nM; under setting [2], 27.8 nM.

Regarding “CUUACGCGAGGAUAUACAUGAGGAUCACCCAUGUAACGGUGUGUAAUAUAUAUUGCGUGUAGAAGGUGUGUGGG”, the “apparent Kd” value under setting [1] was 87 nM and the “apparent Kd” value under setting [2] is 101 nM.

Turning to “CUAAAUCAUGUAGGAUAUGCAUGGCGAAGCUACGCAGAAGGACAUGAGGAUCACCCAUGUCAGAACGUCUGCGUUCAGACGUUG”, the “apparent Kd” value reads like this: under setting [1], 17.7 nM; under setting [2], 58 nM.

Turning to “GCAGCGUAUGUAGGAUAUCGGUCAGUCUCUGAUCGAGAAGGACAUGAGGAUCACCCAUGUAAAUUACCGACUUUGUCGGGCUGC”, the “apparent Kd” value under setting [1] stood at 7.14 nM and the “apparent Kd” value under setting [2] was 9.62 nM.

Take “AUCAACCAGGCAGGAUAUCAAUGUGGCCUCAUCGUACACCCUCGCAACAUGAGGAUCACCCAUGUUGAGAAGGGCCAAUUGAGA”: the “apparent Kd” value came out at 8.52 nM under setting [1] and 8.99 nM under setting [2].

In the case of “UGAGCUGAAGGAUAUGCGUAAUCUCGGUGACGAGUAGAUCUACAUGAGGAUCACCCAUGUAGAAGGUCAGUUCU”, the “apparent Kd” value is, setting by setting: under setting [1], 15.5 nM; under setting [2], 17.5 nM.

For the sequence “AGCGGCCGAGGAUAUACAAUCCUCCUGGCAGCCUGUCUGCCACAUGAGGAUCACCCAUGUAGAAGGCGGACCGC”, the “apparent Kd” value under setting [1] is 167 nM and the “apparent Kd” value under setting [2] stood at 38.3 nM.

“GAGUGGAUGAGACCGCGGGCGACAUGAGGAUCACCCAUGUUGCAGGAUAUCAGUGCGUCGGCGCCUGAGAAGGGCGACAAUCAU”: the “apparent Kd” value under setting [1] came to 6.56 nM and the “apparent Kd” value under setting [2] came to 7.11 nM.

A word on the apparent Kd: it is the concentration giving half-maximal binding under the conditions of the assay.
